# In publication PMC3349182 (British Journal of Cancer, 2012):
# System: patients with advanced, refractory solid tumours
# Experiment: Phase I dose escalation: toxicity
# Type: in vivo, human
# Outline: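 Oral dosing was once daily in 28-day cycles, escalating by an accelerated design from 0.2 mg/day. Toxicity was graded by NCI CTC v3.0. During cycle 1, patients had weekly examination, blood pressure, full blood count, biochemistry and urinalysis, plus ECGs on days 1 and 8. DLT covered drug-related toxicity in cycle 1: grade ⩾3 toxicity, repeated grade 2 toxicity needing dose reduction, or <75% of planned dose given. The MTD was the highest dose with ≤1/6 patients having a DLT, and 12 more patients were treated at the MTD.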
# [1] = treatment-related, 25 mg (n=24)
# [2] = treatment-related, 0.2–6.4 mg (n=21)
smiles,measurement,setting,value
COc1cc2nccc(Oc3ccc(NC(=O)NC4CC4)c(Cl)c3)c2cc1C(N)=O [E7080],"Dose modifications required, % of patients",all doses,49%
same,"Dose modifications required, n patients",all doses,40
same,"Dose reduction because of stomatitis, % of patients",all doses,2%
same,"Haematological toxicities, % of patients","all grades, all doses",7%
same,"Dose modifications required, % of patients",at the MTD of 25 mg,54%
same,"Dose modifications required, n patients",at the MTD of 25 mg,13
same,Tolerability,"doses up to 25 mg per day, oral, daily continuous dosing",well tolerated
same,Maximum tolerated dose (MTD),"oral, once-daily continuous schedule, 28-day cycles",25 mg
same,"Abdominal pain (all grades), n patients",[1],7
same,"Anorexia (all grades), % of patients",[1],21%
same,"Anorexia (all grades), n patients",[1],5
same,"Constipation (all grades), n patients",[1],8
same,"Diarrhoea (all grades), n patients",[1],12
same,"Dry skin (all grades), % of patients",[1],46%
same,"Dry skin (all grades), n patients",[1],11
same,"Dysphonia (all grades), % of patients",[1],46%
same,"Dysphonia (all grades), n patients",[1],11
same,"Fatigue (all grades), % of patients",[1],21%
same,"Fatigue (all grades), n patients",[1],5
same,"Headache (all grades), n patients",[1],7
same,"Hypertension (all grades), n patients",[1],15
same,"Hypertension Grade 1, % of patients",[1],4%
same,"Hypertension Grade 1, n patients",[1],1
same,"Hypertension Grade 2, % of patients",[1],46%
same,"Hypertension Grade 2, n patients",[1],11
same,"Hypertension Grade 3, % of patients",[1],13%
same,"Lethargy (all grades), % of patients",[1],38%
same,"Lethargy (all grades), n patients",[1],9
same,"Nausea (all grades), n patients",[1],14
same,"Proteinuria (all grades), n patients",[1],7
same,"Proteinuria Grade 1, % of patients",[1],0%
same,"Proteinuria Grade 1, n patients",[1],0
same,"Proteinuria Grade 2, % of patients",[1],21%
same,"Proteinuria Grade 2, n patients",[1],5
same,"Proteinuria Grade 3, % of patients",[1],8%
same,"Stomatitis (all grades), n patients",[1],15
same,"Vomiting (all grades), n patients",[1],8
same,"Abdominal pain (all grades), % of patients","treatment-related, 32 mg (n=7)",0%
same,"Abdominal pain (all grades), n patients","treatment-related, 32 mg (n=7)",0
same,"Anorexia (all grades), n patients","treatment-related, 32 mg (n=7)",2
same,"Constipation (all grades), % of patients","treatment-related, 32 mg (n=7)",14%
same,"Constipation (all grades), n patients","treatment-related, 32 mg (n=7)",1
same,"Diarrhoea (all grades), n patients","treatment-related, 32 mg (n=7)",4
same,"Dry skin (all grades), % of patients","treatment-related, 32 mg (n=7)",14%
same,"Dry skin (all grades), n patients","treatment-related, 32 mg (n=7)",1
same,"Dysphonia (all grades), n patients","treatment-related, 32 mg (n=7)",3
same,"Fatigue (all grades), % of patients","treatment-related, 32 mg (n=7)",14%
same,"Fatigue (all grades), n patients","treatment-related, 32 mg (n=7)",1
same,"Headache (all grades), n patients","treatment-related, 32 mg (n=7)",2
same,"Hypertension (all grades), n patients","treatment-related, 32 mg (n=7)",4
same,"Hypertension Grade 1, n patients","treatment-related, 32 mg (n=7)",2
same,"Hypertension Grade 2, % of patients","treatment-related, 32 mg (n=7)",0%
same,"Hypertension Grade 2, n patients","treatment-related, 32 mg (n=7)",0
same,"Hypertension Grade 3, n patients","treatment-related, 32 mg (n=7)",2
same,"Lethargy (all grades), n patients","treatment-related, 32 mg (n=7)",2
same,"Nausea (all grades), n patients","treatment-related, 32 mg (n=7)",3
same,"Proteinuria (all grades), n patients","treatment-related, 32 mg (n=7)",3
same,"Proteinuria Grade 1, % of patients","treatment-related, 32 mg (n=7)",0%
same,"Proteinuria Grade 1, n patients","treatment-related, 32 mg (n=7)",0
same,"Proteinuria Grade 2, % of patients","treatment-related, 32 mg (n=7)",14%
same,"Proteinuria Grade 2, n patients","treatment-related, 32 mg (n=7)",1
same,"Proteinuria Grade 3, n patients","treatment-related, 32 mg (n=7)",2
same,"Stomatitis (all grades), n patients","treatment-related, 32 mg (n=7)",4
same,"Vomiting (all grades), % of patients","treatment-related, 32 mg (n=7)",14%
same,"Vomiting (all grades), n patients","treatment-related, 32 mg (n=7)",1
same,"Abdominal pain (all grades), % of patients",[2],0%
same,"Abdominal pain (all grades), n patients",[2],0
same,"Anorexia (all grades), % of patients",[2],10%
same,"Anorexia (all grades), n patients",[2],2
same,"Constipation (all grades), % of patients",[2],10%
same,"Constipation (all grades), n patients",[2],2
same,"Diarrhoea (all grades), n patients",[2],4
same,"Dry skin (all grades), % of patients",[2],5%
same,"Dry skin (all grades), n patients",[2],1
same,"Dysphonia (all grades), % of patients",[2],0%
same,"Dysphonia (all grades), n patients",[2],0
same,"Fatigue (all grades), % of patients",[2],10%
same,"Fatigue (all grades), n patients",[2],2
same,"Headache (all grades), % of patients",[2],0%
same,"Headache (all grades), n patients",[2],0
same,"Hypertension (all grades), % of patients",[2],10%
same,"Hypertension (all grades), n patients",[2],2
same,"Hypertension Grade 1, % of patients",[2],5%
same,"Hypertension Grade 1, n patients",[2],1
same,"Hypertension Grade 2, % of patients",[2],0%
